Experimental data taken from ChEMBL document CHEMBL4689842, “EUbOPEN Chemogenomics Library wave 1” (2021).
“And” between values parts separate entries of the source, which are not always exact repeats. Equal entries are not always repeated.

System: HEK-293T
Assay: Multiplex assay against HEK293T;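 on Population Tubulin-Different-Phenotype (%): share of the cells with healthy nuclei that show this phenotype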
Assay type: toxicity, cell-based
Conditions: human
Method in brief: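 With compound added, live cells were imaged on a CQ1 microscope at 37°C and 5% CO2; staining with Hoechst33342, BioTracker Green Microtubule Cytoskeleton Dye, MitoTracker Red and Annexin V Alexa Fluor 680 had been done at seeding. The CellPathfinder machine-learning gating scheme split cells into Hoechst high-intensity objects or normal cells, normal cells into healthy, pyknosed or fragmented nuclei, and pyknosed cells into mitotic or apoptotic. The tubulin, mitochondrial-mass and membrane-permeability phenotypes are per cents of healthy-nucleus cells.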

[1] = 12 h, 1 µM, compound concentration 1 uM, replicate 1
[2] = 12 h, 1 µM, compound concentration 1 uM, replicate 2
[3] = 12 h, 10 µM, compound concentration 10 uM, replicate 1
[4] = 12 h, 10 µM, compound concentration 10 uM, replicate 2
[5] = 24 h, 1 µM, compound concentration 1 uM, replicate 1
[6] = 24 h, 1 µM, compound concentration 1 uM, replicate 2
[7] = 24 h, 10 µM, compound concentration 10 uM, replicate 1
[8] = 24 h, 10 µM, compound concentration 10 uM, replicate 2
[9] = 48 h, 1 µM, compound concentration 1 uM, replicate 1
[10] = 48 h, 1 µM, compound concentration 1 uM, replicate 2
[11] = 48 h, 10 µM, compound concentration 10 uM, replicate 1
[12] = 48 h, 10 µM, compound concentration 10 uM, replicate 2

For `CN1CCN(Cc2ccc(Nc3ncc(Cl)c(Nc4ccccc4S(=O)(=O)N(C)C)n3)cc2)CC1` [DUBERMATINIB], the “Population Apoptotic (%)” value [1] was 48%, the “Population Fragmented Nuclei (%)” value [1] was 14% and the “Population Healthy Nuclei (%)” value [1] was 42%. For the same compound, the “Population Hoechst High Intensity Objects (%)” value [1] was 12%, the “Population Membrane Permeable-Phenotype (%)” value [1] was 0% and the “Population Mitochondria Different-Phenotype (%)” value [1] was 72%. The “Population Mitotic Cells (%)” value [1] was 51%, the “Population Normal (%)” value [1] was 87% and the “Population Pyknosed Nuclei (%)” value [1] was 42%. The “Population Tubulin-Different-Phenotype (%)” value [1] was 35%, the “Total Cell Count” value [1] was 297 and the “Population Apoptotic (%)” value [2] was 13%. The “Population Fragmented Nuclei (%)” value [2] was 8%, the “Population Healthy Nuclei (%)” value [2] was 55% and the “Population Hoechst High Intensity Objects (%)” value [2] was 2%. The “Population Membrane Permeable-Phenotype (%)” value [2] was 5%, the “Population Mitochondria Different-Phenotype (%)” value [2] was 14% and the “Population Mitotic Cells (%)” value [2] was 86%. For the same compound, the “Population Normal (%)” value [2] was 97%, the “Population Pyknosed Nuclei (%)” value [2] was 35% and the “Population Tubulin-Different-Phenotype (%)” value [2] was 14%. The “Total Cell Count” value [2] was 174, the “Population Apoptotic (%)” value [3] was 62% and the “Population Fragmented Nuclei (%)” value [3] was 11%. The “Population Healthy Nuclei (%)” value [3] was 40%, the “Population Hoechst High Intensity Objects (%)” value [3] was 18% and the “Population Membrane Permeable-Phenotype (%)” value [3] was 1%. For the same compound, the “Population Mitochondria Different-Phenotype (%)” value [3] was 96%, the “Population Mitotic Cells (%)” value [3] was 38% and the “Population Normal (%)” value [3] was 81%. The “Population Pyknosed Nuclei (%)” value [3] was 47%, the “Population Tubulin-Different-Phenotype (%)” value [3] was 88% and the “Total Cell Count” value [3] was 258. For the same compound, the “Population Apoptotic (%)” value [4] was 16%, the “Population Fragmented Nuclei (%)” value [4] was 14% and the “Population Healthy Nuclei (%)” value [4] was 59%. For the same compound, the “Population Hoechst High Intensity Objects (%)” value [4] was 4%, the “Population Membrane Permeable-Phenotype (%)” value [4] was 2% and the “Population Mitochondria Different-Phenotype (%)” value [4] was 32%. The “Population Mitotic Cells (%)” value [4] was 83%, the “Population Normal (%)” value [4] was 95% and the “Population Pyknosed Nuclei (%)” value [4] was 26%. For the same compound, the “Population Tubulin-Different-Phenotype (%)” value [4] was 33%, the “Total Cell Count” value [4] was 214 and the “Population Apoptotic (%)” value [5] was 53%. For the same compound, the “Population Fragmented Nuclei (%)” value [5] was 15%, the “Population Healthy Nuclei (%)” value [5] was 45% and the “Population Hoechst High Intensity Objects (%)” value [5] was 10%. For the same compound, the “Population Membrane Permeable-Phenotype (%)” value [5] was 0%, the “Population Mitochondria Different-Phenotype (%)” value [5] was 59% and the “Population Mitotic Cells (%)” value [5] was 46%. The “Population Normal (%)” value [5] was 89%, the “Population Pyknosed Nuclei (%)” value [5] was 39% and the “Population Tubulin-Different-Phenotype (%)” value [5] was 31%. For the same compound, the “Total Cell Count” value [5] was 290, the “Population Apoptotic (%)” value [6] was 27% and the “Population Fragmented Nuclei (%)” value [6] was 19%. The “Population Healthy Nuclei (%)” value [6] was 69%, the “Population Hoechst High Intensity Objects (%)” value [6] was 3% and the “Population Membrane Permeable-Phenotype (%)” value [6] was 16%. For the same compound, the “Population Mitochondria Different-Phenotype (%)” value [6] was 5%, the “Population Mitotic Cells (%)” value [6] was 72% and the “Population Normal (%)” value [6] was 96%. The “Population Pyknosed Nuclei (%)” value [6] was 11%, the “Population Tubulin-Different-Phenotype (%)” value [6] was 17% and the “Total Cell Count” value [6] was 206. For the same compound, the “Population Apoptotic (%)” value [7] was 69%, the “Population Fragmented Nuclei (%)” value [7] was 15% and the “Population Healthy Nuclei (%)” value [7] was 33%. For the same compound, the “Population Hoechst High Intensity Objects (%)” value [7] was 18%, the “Population Mitochondria Different-Phenotype (%)” value [7] was 88% and the “Population Mitotic Cells (%)” value [7] was 30%. The “Population Normal (%)” value [7] was 81%, the “Population Pyknosed Nuclei (%)” value [7] was 50% and the “Population Tubulin-Different-Phenotype (%)” value [7] was 80%. The “Total Cell Count” value [7] was 270, the “Population Apoptotic (%)” value [8] was 28% and the “Population Fragmented Nuclei (%)” value [8] was 19%. For the same compound, the “Population Healthy Nuclei (%)” value [8] was 42%, the “Population Hoechst High Intensity Objects (%)” value [8] was 6% and the “Population Membrane Permeable-Phenotype (%)” value [8] was 1%. The “Population Mitochondria Different-Phenotype (%)” value [8] was 21%, the “Population Mitotic Cells (%)” value [8] was 71% and the “Population Normal (%)” value [8] was 93%. For the same compound, the “Population Pyknosed Nuclei (%)” value [8] was 38%, the “Population Tubulin-Different-Phenotype (%)” value [8] was 25% and the “Total Cell Count” value [8] was 222. The “Population Apoptotic (%)” value [9] was 60%, the “Population Fragmented Nuclei (%)” value [9] was 26% and the “Population Healthy Nuclei (%)” value [9] was 51%. For the same compound, the “Population Hoechst High Intensity Objects (%)” value [9] was 10%, the “Population Membrane Permeable-Phenotype (%)” value [9] was 4% and the “Population Mitochondria Different-Phenotype (%)” value [9] was 26%. The “Population Mitotic Cells (%)” value [9] was 39%, the “Population Normal (%)” value [9] was 89% and the “Population Pyknosed Nuclei (%)” value [9] was 22%. The “Population Tubulin-Different-Phenotype (%)” value [9] was 24%, the “Total Cell Count” value [9] was 316 and the “Population Apoptotic (%)” value [10] was 38%. For the same compound, the “Population Fragmented Nuclei (%)” value [10] was 21%, the “Population Healthy Nuclei (%)” value [10] was 73% and the “Population Hoechst High Intensity Objects (%)” value [10] was 6%. The “Population Membrane Permeable-Phenotype (%)” value [10] was 20%, the “Population Mitochondria Different-Phenotype (%)” value [10] was 1% and the “Population Mitotic Cells (%)” value [10] was 61%. For the same compound, the “Population Normal (%)” value [10] was 93%, the “Population Pyknosed Nuclei (%)” value [10] was 5% and the “Population Tubulin-Different-Phenotype (%)” value [10] was 17%. For the same compound, the “Total Cell Count” value [10] was 259, the “Population Apoptotic (%)” value [11] was 65% and the “Population Healthy Nuclei (%)” value [11] was 24%. For the same compound, the “Population Hoechst High Intensity Objects (%)” value [11] was 15%, the “Population Membrane Permeable-Phenotype (%)” value [11] was 0% and the “Population Mitochondria Different-Phenotype (%)” value [11] was 83%. For the same compound, the “Population Mitotic Cells (%)” value [11] was 34%, the “Population Normal (%)” value [11] was 84% and the “Population Pyknosed Nuclei (%)” value [11] was 58%. For the same compound, the “Population Tubulin-Different-Phenotype (%)” value [11] was 70%, the “Total Cell Count” value [11] was 267 and the “Population Apoptotic (%)” value [12] was 29%. For the same compound, the “Population Fragmented Nuclei (%)” value [12] was 17%, the “Population Healthy Nuclei (%)” value [12] was 36% and the “Population Hoechst High Intensity Objects (%)” value [12] was 6%. The “Population Membrane Permeable-Phenotype (%)” value [12] was 2%, the “Population Mitochondria Different-Phenotype (%)” value [12] was 32% and the “Population Mitotic Cells (%)” value [12] was 70%. The “Population Normal (%)” value [12] was 93%, the “Population Pyknosed Nuclei (%)” value [12] was 46% and the “Population Tubulin-Different-Phenotype (%)” value [12] was 35%. For the same compound, the “Total Cell Count” value [12] was 210.

`CN1CCN(Cc2cc(NC(=O)c3ccc4c(c3)CN(c3ccccc3)CC4)cc(C(F)(F)F)c2)CC1` was tested, and the “Population Apoptotic (%)” value [1] was 37% and 18%, the “Population Fragmented Nuclei (%)” value [1] was 18% and 16% and the “Population Healthy Nuclei (%)” value [1] was 48% and 58%. The “Population Hoechst High Intensity Objects (%)” value [1] was 35% and 18%, the “Population Membrane Permeable-Phenotype (%)” value [1] was 16% and 8% and the “Population Mitotic Cells (%)” value [1] was 62% and 81%. The “Population Normal (%)” value [1] was 64% and 81%, the “Population Pyknosed Nuclei (%)” value [1] was 32% and 24% and the “Total Cell Count” value [1] was 601 and 582. The “Population Apoptotic (%)” value [2] was 20% and 14%, the “Population Fragmented Nuclei (%)” value [2] was 4% and 5% and the “Population Healthy Nuclei (%)” value [2] was 80% and 87%. For the same compound, the “Population Mitochondria Different-Phenotype (%)” value [2] was 36% and 15%, the “Population Mitotic Cells (%)” value [2] was 79% and 85% and the “Population Normal (%)” value [2] was 89% and 97%. The “Population Pyknosed Nuclei (%)” value [2] was 15% and 6%, the “Total Cell Count” value [2] was 1350 and 1353 and the “Population Apoptotic (%)” value [5] was 45% and 17%. For the same compound, the “Population Fragmented Nuclei (%)” value [5] was 18% and 14%, the “Population Healthy Nuclei (%)” value [5] was 63% and 71% and the “Population Mitochondria Different-Phenotype (%)” value [5] was 35% and 12%. For the same compound, the “Population Mitotic Cells (%)” value [5] was 54% and 82%, the “Population Normal (%)” value [5] was 70% and 90% and the “Population Pyknosed Nuclei (%)” value [5] was 18% and 14%. The “Total Cell Count” value [5] was 559 and 631, the “Population Apoptotic (%)” value [6] was 11% and the “Population Fragmented Nuclei (%)” value [6] was 13% and 16%. For the same compound, the “Population Healthy Nuclei (%)” value [6] was 78% and 81%, the “Population Mitotic Cells (%)” value [6] was 88% and the “Population Normal (%)” value [6] was 89% and 96%. For the same compound, the “Total Cell Count” value [6] was 1856 and 2285.
